ChEMBL document CHEMBL5230170, “Pyridine based dual binding site aromatase (CYP19A1) inhibitors” (RSC Med Chem, 2023)
Activity calls are given as the source filed them. The calls are words filed in the database; no cut-off is given here.

Experiments:
[1] = test system: MCF-10A; experiment: Cytotoxicity against human MCF-10A cells assessed as reduction in cell growth at 1 uM incubated for 48 hrs by BrdU cell proliferation assay; type: toxicity, cell-based
Outline: (§1)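 48 h exposure to 1 μM, with DMSO vehicle (≤0.01%) and doxorubicin (1 μM) controls, then BrdU added for 2 h at 37 °C before fixation, DNA denaturation and colorimetric immunoassay of BrdU incorporation. Plating was 8 × 10^3 cells/well for MCF-10A and 5 × 10^3 cells/well for MDA-MB-231. Technical replicates were n = 6 for MDA-MB-231 and n = 5 for MCF-7 and MCF-10A; one-way ANOVA with Tukey's test.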

[2] = test system: MCF7; experiment: Cytotoxicity against human MCF7 cells assessed as reduction in cell growth at 1 uM incubated for 48 hrs by BrdU cell proliferation assay; type: functional, cell-based; outline: as §1
[3] = test system: MDA-MB-231; experiment: Cytotoxicity against human MDA-MB-231 cells assessed as reduction in cell growth at 1 uM incubated for 48 hrs by BrdU cell proliferation assay; type: functional, cell-based; outline: as §1
[4] = organism: Homo sapiens; experiment: Selectivity index, ratio of IC50 for inhibition of CYP1A2 in human liver microsomes to IC50 for inhibition of CYP19A1 in human JEG-3 cells; type: cell-based
Outline: (§2)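 The CYP isoform IC50 was measured in human liver microsomes with an isoform-specific probe substrate. […] Tritiated water was charcoal-cleared and counted, then normalised to BCA protein, in triplicate. The index is the ratio of the isoform IC50 to the CYP19A1 IC50.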

[5] = organism: Homo sapiens; experiment: Selectivity index, ratio of IC50 for inhibition of CYP2D6 in human liver microsomes to IC50 for inhibition of CYP19A1 in human JEG-3 cells; type: cell-based; outline: as §2

SMILES | Activity [1] | Activity [2] | Activity [3] | Ratio IC50 [4] | Ratio IC50 [5]
COc1ccc2cc(C(O)(c3ccc(Br)cc3)c3cccnc3)oc2c1 (centres undefined) | Non-Toxic | inactive | inactive |  | 
CCC#CCOc1ccc2cc(C(O)(c3ccc(Cl)cc3)c3cccnc3)oc2c1 (centres undefined) | Not Active | inactive | inactive |  | 
CC#CCOc1ccc2cc(C(O)(c3ccc(Cl)cc3)c3cccnc3)oc2c1 (centres undefined) | Non-Toxic | inactive | inactive |  | 
COc1ccc2cc(C(O)(c3ccc(Cl)cc3)c3cccnc3)oc2c1 (centres undefined) | Non-Toxic | inactive | inactive |  | 
COc1ccc2cc(C(O)(c3cccnc3)c3ccc(Cl)cc3Cl)oc2c1 (centres undefined) | Non-Toxic | inactive | inactive |  | 
COc1cccc2c1C(=O)c1c(O)c3c(c(O)c1C2=O)C[C@@](O)(C(=O)CO)C[C@@H]3O[C@H]1C[C@H](N)[C@H](O)[C@H](C)O1 [DOXORUBICIN] | Not Active | inactive | inactive |  | 
COc1ccc2cc(C(O)(c3ccc(F)cc3)c3cccnc3)oc2c1 (centres undefined) | Non-Toxic | inactive | inactive |  | 
CCC#CCOc1ccc2cc(C(O)(c3ccc(Br)cc3)c3cccnc3)oc2c1 (centres undefined) | Not Active | inactive | inactive |  | 
CC#CCOc1ccc2cc(C(O)(c3ccc(Br)cc3)c3cccnc3)oc2c1 (centres undefined) | Non-Toxic | inactive | inactive | 30100 | 30100
